From PubChem BioAssay
Results filed as inconclusive are left out.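 The calls were made as follows, unless noted: active = growth inhibition above 25% in both replicates, a cutoff set 3 SD above the mean; inconclusive = above 25% in only one replicate; inactive = the rest.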

Assays:
[1] = S. cerevisiae growth inhibition in permissive medium (OD615), pilot counter-assay for S. cerevisiae lifespan shortening project, permissive growth control (AID 705); details: OD615, 24 h, at 10 µM, stronger effect = higher value
In short: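 System: engineered DeaD yeast; Medium: permissive raffinose/galactose medium; Compound dosing: 10 µM single dose, 0.25% DMSO; Incubation: 4 h cell pre-growth, 24 h exposure at 30 °C; Technique: OD at 615 nm; Evaluation: growth inhibition from lowered OD615 after 24 h.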

[2] = S. cerevisiae growth inhibition in restrictive medium, OD615, pilot screen, restrictive growth control, yeast lifespan reduction project (AID 706;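 active = growth inhibition above a set limit, 3 SD over mean compound inhibition, in both replicates, cut at about 43% in these data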;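 also: modified DeaD lifespan yeast strain shifted to restrictive glucose medium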); details: OD615, 48 h, at 10 µM, stronger effect = higher value
In short: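 Material: modified S. cerevisiae; buffer or medium: CSMM-D glucose medium; doses: one concentration, 10 µM final, 0.25% DMSO; incubation: 48 h compound exposure at 30 °C; detection: optical density at 615 nm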

[3] = doxorubicin toxicity protection in MRP-1 cells – H69AR cells, CellTiter-Glo, duplicate, MRP-1 activator project, pilot screen (AID 807;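 active = viability increase at or above a cutoff of the median across tested compounds plus 3 SD, cut at about 8.5% in these data, passing the limit was not always enough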;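 also: compound pretreatment 18-22 h then 72 h combined with doxorubicin; 0% = doxorubicin alone and 100% = vehicle without doxorubicin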); details: H69AR viability with doxorubicin, CellTiter-Glo luminescence; at 10 µM; stronger effect = higher value
[4] = viability of HCT116 without oncogenic beta-catenin – human colon tumor cells, pilot screen (AID 823;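 active = cell viability at or below a set limit in both duplicate runs, the limit being the all-compound median minus 4 SD, cut at about 23% in these data, passing the limit was not always enough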;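 also: 0% = wells killed by 20 µM Hyamine and 100% = untreated DMSO cell wells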); details: HCT116 beta-catenin knockout viability, CellTiter-Glo, 60 h; at 10 µM; stronger effect = lower value
[5] = viability of PTEN-null HCT116 cells – cell-based, HCT116 clonal line, CellTiter-Glo, pilot screen (AID 824;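 active = viability at or below 27.92% in each of two runs, the all-compound median minus 4 SD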;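 also: 0% = 20 µM Hyamine control and 100% = vehicle cell control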); details: HCT116 PTEN-deleted viability, 60 h, at 10 µM, stronger effect = lower value
[6] = RAM pathway blockade in budding yeast – dse1pr::URA3 reporter, 5-FOA selection, pilot screen (AID 869;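 active = inhibition over a set limit, the all-compound mean plus 3 SD, in both replicate runs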;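 also: 0% = DMSO wells with no growth and 100% = 10 µM 1-NA-PP1 with full growth; RAM network block rescues cells from 5-FOA so hits raise OD615 growth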); details: S. cerevisiae dse1pr::URA3 5-FOA growth, OD615, 2 d; at 10 µM; stronger effect = higher value; strain carries analog-sensitive mutant Cbk1 kinase
[7] = RAM signaling pathway blockade in yeast – S. cerevisiae, Pdr1DBD-CYC8 efflux-inhibited sensitized strain, primary screen (AID 1298;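 active = RAM network inhibition above 8.4% in each of two replicates, 3 SD over the compound average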;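 also: 0% = DMSO untreated cells without growth and 100% = 10 µM 1-NA-PP1 full growth; higher means more yeast growth rescued from 5-FOA killing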); details: S. cerevisiae cbk1-as DSE1-URA3 strain, 5-FOA growth OD615, 2 d; at 50 µM; stronger effect = higher value

Cn1cc(S(=O)(=O)N2CCN(Cc3ccccc3)CC2)c(=O)n(C)c1=O
inactive: growth inhibition [1] -11.9% | growth inhibition [2] -10.5% | viability increase [3] -0.5% | viability [4] 95.2% | viability [5] 95.5% | inhibition [6] 0.755% | RAM network inhibition [7] -0.22%

COc1cc(OC)cc(C(=O)Nc2cccc(NC(C)=O)c2)c1
inactive: growth inhibition [1] -2.19% | growth inhibition [2] -3.84% | viability increase [3] -2.31% | viability [4] 111% | viability [5] 108% | inhibition [6] 2.15% | RAM network inhibition [7] 2.04%

CCCOC(=O)c1ccc(NC(=O)c2ccoc2C)cc1
inactive: growth inhibition [1] -3.79% | growth inhibition [2] 1.33% | viability increase [3] 0.94% | viability [4] 75.5% | viability [5] 78% | inhibition [6] 2.72% | RAM network inhibition [7] 4.37%

O=c1c2cnn(-c3ccccc3)c2ncn1Cc1cccc(Cl)c1
inactive: growth inhibition [1] 2.21% | growth inhibition [2] 2.59% | viability increase [3] 3.21% | viability [4] 102% | viability [5] 91.7% | inhibition [6] 3.21% | RAM network inhibition [7] 6.55%

O=C(CN1CCOc2ccccc21)N1CCN(c2cccc(Cl)c2)CC1
inactive: growth inhibition [1] 6% | growth inhibition [2] 18.6% | viability increase [3] -4.17% | viability [4] 84.1% | viability [5] 84.4% | inhibition [6] 2.77% | RAM network inhibition [7] 4.14%

CCOC(=O)N1CCC(Nc2ccc3nnc(-c4ccccc4)n3n2)CC1
inactive: growth inhibition [1] 12.3% | growth inhibition [2] 29.3% | viability increase [3] -6.99% | viability [4] 69.4% | viability [5] 66% | inhibition [6] -0.975% | RAM network inhibition [7] 2.57%

COc1ccc(C2N(c3cc(Cl)ccc3OC)C(=O)C3CCCN32)cc1 (stereo not drawn)
inactive: growth inhibition [1] 2.4% | growth inhibition [2] -1.37% | viability increase [3] -1.89% | viability [4] 106% | viability [5] 96.9% | inhibition [6] 1.01% | RAM network inhibition [7] -0.42%

Cc1cc(C)c(OCC(=O)Nc2cccc(NC(=O)c3ccco3)c2)c(Br)c1
inactive: growth inhibition [1] -3.62% | growth inhibition [2] 4.23% | viability increase [3] -3.03% | viability [4] 56.1% | viability [5] 60.8% | inhibition [6] 0.45% | RAM network inhibition [7] 3.46%

O=C(Nc1nnc(-c2ccccc2)s1)c1ccc(Cl)c(S(=O)(=O)N2CCOCC2)c1
inactive: growth inhibition [1] -16.8% | growth inhibition [2] -5.79% | viability increase [3] -1.65% | viability [4] 100% | viability [5] 96.2% | inhibition [6] 2.61% | RAM network inhibition [7] 1.72%

CCCOc1ccc(N2C(=O)CC(N3CCC(O)(c4cccc(C(F)(F)F)c4)CC3)C2=O)cc1 (stereo not drawn)
inactive: growth inhibition [1] 1.01% | growth inhibition [2] -0.55% | viability increase [3] 2.49% | viability [4] 101% | viability [5] 103% | inhibition [6] 2.71% | RAM network inhibition [7] 5.62%

O=C(NCC1COc2ccccc2O1)C1CCCN(S(=O)(=O)c2cccc3cccnc23)C1 (stereo not drawn)
inactive: growth inhibition [1] -2.58% | growth inhibition [2] -19.5% | viability increase [3] 0.43% | viability [4] 71.8% | viability [5] 72.9% | inhibition [6] 2.7% | RAM network inhibition [7] 3.24%

O=C(O)CCCC(=O)Nc1c(F)c(F)c(F)c(F)c1F
inactive: growth inhibition [1] -5.5% | growth inhibition [2] -6.27% | viability increase [3] -1.85% | viability [4] 90.4% | viability [5] 94.4% | inhibition [6] 0.175% | RAM network inhibition [7] -0.87%

CC1CN(Cc2nc3c(c(=O)n(C)c(=O)n3C)n2Cc2cccc(Cl)c2)CC(C)O1 (stereo not drawn)
inactive: growth inhibition [1] -4.24% | growth inhibition [2] -9% | viability increase [3] -2.03% | viability [4] 100% | viability [5] 90.8% | inhibition [6] 0.74% | RAM network inhibition [7] 2.81%

CCOC(=O)N1CCC(NC(=O)c2cc3ccccn3n2)CC1
inactive: growth inhibition [1] 1.83% | growth inhibition [2] 1.79% | viability increase [3] 0.34% | viability [4] 97.5% | viability [5] 101% | inhibition [6] 1.8% | RAM network inhibition [7] 0.26%

Cc1cc(C)n2nc3nc4c(cc3c2n1)CCCC4
inactive: growth inhibition [1] -8.72% | growth inhibition [2] -14.6% | viability increase [3] -4.42% | viability [4] 88.2% | viability [5] 82.7% | inhibition [6] 4.34% | RAM network inhibition [7] 3.01%

S=c1[nH]nc(CSc2nc3ccccc3s2)o1
inactive: growth inhibition [1] -1.19% | growth inhibition [2] 16.7% | viability increase [3] -4.34% | viability [4] 93.8% | viability [5] 99.1% | inhibition [6] 0.95% | RAM network inhibition [7] 0.83%

O=C(NCC1COc2ccccc2O1)C1C2C=CC3(CN(Cc4ccccc4Cl)C(=O)C13)O2 (stereo not drawn)
inactive: growth inhibition [1] -6.06% | growth inhibition [2] -7.88% | viability increase [3] -1% | viability [4] 84.2% | viability [5] 84% | inhibition [6] 1.02% | RAM network inhibition [7] 0%

COc1ccccc1NC(=O)N1CCN(c2ccc3nncn3n2)CC1
inactive: growth inhibition [1] -3.47% | growth inhibition [2] 0.79% | viability increase [3] 0.48% | viability [4] 106% | viability [5] 103% | inhibition [6] -0.315% | RAM network inhibition [7] 0.69%

O=C(Nc1ccc(-c2nc3cccnc3s2)cc1)c1ccco1
inactive: growth inhibition [1] -4.68% | growth inhibition [2] 9.91% | viability increase [3] -3.43% | viability [4] 90% | viability [5] 80.4% | inhibition [6] 1.75% | RAM network inhibition [7] -1.95%

CCC(C)Sc1nc2c(c(=O)n1C)SC(C)C2 (stereo not drawn)
inactive: growth inhibition [1] -11.3% | growth inhibition [2] 7.98% | viability increase [3] -0.66% | viability [4] 91.6% | viability [5] 91.8% | inhibition [6] 2.51% | RAM network inhibition [7] 4.01%

COCCOC(=O)c1[nH]c2c(c1C)C(=O)CC(c1cc(OC)ccc1OC)C2 (stereo not drawn)
inactive: growth inhibition [1] -16.8% | growth inhibition [2] -12.3% | viability increase [3] -6.01% | viability [4] 38.6% | viability [5] 34.5% | inhibition [6] 2.09% | RAM network inhibition [7] 9.43%

CC1(C)CC(=O)C(=CN2CCN(C(=O)c3ccco3)CC2)C(=O)C1
inactive: growth inhibition [1] -20.6% | growth inhibition [2] -9.23% | viability increase [3] 0.72% | viability [4] 100% | viability [5] 90.3% | inhibition [6] 2.93% | RAM network inhibition [7] 3.19%

COc1cc(Cl)c(S(=O)(=O)n2cnc(C)c2)cc1Cl
inactive: growth inhibition [1] 2.76% | growth inhibition [2] 0.12% | viability increase [3] 0.28% | viability [4] 101% | viability [5] 104% | inhibition [6] 1.33% | RAM network inhibition [7] 2.3%

CC1CCN(C(=O)CSc2nnc(Cn3c(=O)sc4ccccc43)n2C)CC1
inactive: growth inhibition [1] -3.65% | growth inhibition [2] -5% | viability increase [3] -0.3% | viability [4] 121% | viability [5] 112% | inhibition [6] 0.075% | RAM network inhibition [7] 3.13%
